From paper PMC3319156 (Journal of Medicinal Chemistry, 2011)

Tests used:
MDA-MB-468 cells = test: Cytotoxicity to MDA-MB-468 cells, MTT assay; format: cell-based; conditions: MDA-MB-468, treated daily for three days
How it was run: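 MDA-MB-468 cells in DMEM with 10% FBS were plated at 1500 cells/well in triplicate, and the medium was changed the next day. Prodrug was dissolved fresh in ethanol to a 10 mM stock, diluted, and added. Further doses went into the same medium at 24 and 48 h, with final ethanol below 1%. Viability was read by MTT.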

Bcl-xL = test: Expression of downstream gene Bcl-xL in MDA-MB-468 cells; format: cell-based; conditions: MDA-MB-468, 5 µM
Stat3 [1] = molecular target: T1, Stat3 (Homo sapiens, UniProt P40763); test: Constitutive Stat3 phosphorylation in SKOV3ip ovarian cancer cells; format: cell-based
How it was run: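 SKOV3-ip cells were seeded at 3 × 10^5 cells/well in McCoy's 5A medium and handled as for MDA-MB-468. Prodrug was added from a 10 mM DMSO stock made just before use, for 2 h. Cells were lysed in Hepes pH 7.4/Triton X-100 buffer with phosphatase and protease inhibitors. 12 µg protein was run on 8% SDS-PAGE, blotted for pStat3 Y705 by ECL, then stripped and reprobed for total Stat3.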

Ser473 of Akt [2] = test: Akt Ser473 phosphorylation in MDA-MB-468 cells; format: cell-based
H528 = test: Growth inhibition of H528 NSCLC cells; format: cell-based; conditions: H528, 5–10 µM, data not shown
cyclin D1 [3] = test: Expression of downstream gene cyclin D1 in MDA-MB-468 cells; format: cell-based; conditions: MDA-MB-468, 5 µM
Tyr701 of Stat1 = molecular target: T2, Tyr701 of Stat1 (Homo sapiens, UniProt P42224); test: IFNγ-stimulated Stat1 Tyr701 phosphorylation in MDA-MB-468 cells; format: cell-based; conditions: MDA-MB-468, 1.5 h then 30 min IFNγ
T2 sequence (P42224 1-750): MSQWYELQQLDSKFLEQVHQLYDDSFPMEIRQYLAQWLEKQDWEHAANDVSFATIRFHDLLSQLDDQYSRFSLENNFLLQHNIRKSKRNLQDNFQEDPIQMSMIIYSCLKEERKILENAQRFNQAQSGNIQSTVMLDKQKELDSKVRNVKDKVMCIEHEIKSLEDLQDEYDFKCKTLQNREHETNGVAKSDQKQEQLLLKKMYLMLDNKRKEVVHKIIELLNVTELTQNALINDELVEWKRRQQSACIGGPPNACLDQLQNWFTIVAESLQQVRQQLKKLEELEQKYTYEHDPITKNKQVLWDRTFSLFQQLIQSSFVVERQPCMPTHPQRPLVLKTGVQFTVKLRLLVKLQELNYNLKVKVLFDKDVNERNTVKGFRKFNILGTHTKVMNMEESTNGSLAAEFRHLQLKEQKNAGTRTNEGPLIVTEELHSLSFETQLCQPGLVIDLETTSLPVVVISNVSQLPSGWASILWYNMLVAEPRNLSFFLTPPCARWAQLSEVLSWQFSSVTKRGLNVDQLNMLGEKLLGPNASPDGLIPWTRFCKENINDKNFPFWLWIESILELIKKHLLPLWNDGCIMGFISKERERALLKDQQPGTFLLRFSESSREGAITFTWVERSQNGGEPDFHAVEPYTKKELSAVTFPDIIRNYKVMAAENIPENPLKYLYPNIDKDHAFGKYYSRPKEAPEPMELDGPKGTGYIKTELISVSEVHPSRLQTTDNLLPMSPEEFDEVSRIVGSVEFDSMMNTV
How it was run: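 MDA-MB-468 cells were prepared as for the Stat3 assay (plated overnight in DMEM/10% FCS) and exposed to increasing test compound concentrations for 1.5 h. Interferon γ was then added at 25 ng/mL for 30 min. Lysates were run on PAGE, blotted to PVDF, and probed for pTyr701 Stat1 and total Stat1 with chemiluminescent detection.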

[4] = system: Tyr861 of the focal adhesion kinase (FAK); test: Constitutive FAK Tyr861 phosphorylation in MDA-MB-468 cells; format: cell-based
How it was run: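 Constitutive signal, no stimulus: MDA-MB-468 cells were plated overnight in DMEM/10% FCS and given test compound from a 10 mM DMSO stock for 2 h. Cells were lysed in Hepes pH 7.4 detergent buffer with phosphatase and protease inhibitors. Protein was separated by SDS-PAGE, blotted to PVDF, blocked with 5% BSA, and probed for pTyr861 FAK and total FAK.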

Tyr705 of Stat3 [5] = molecular target: T3, Tyr705 of Stat3 (Homo sapiens, UniProt P40763); test: Inhibition of constitutive Stat3 Tyr705 phosphorylation in MDA-MB-468 cells; format: cell-based
How it was run: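 MDA-MB-468 cells (4 × 10^5/well) were grown overnight in DMEM with 10% FCS. Prodrug was given from a 10 mM DMSO stock prepared fresh, for 2 h, or over a time course. After ice-cold PBS washes, cells were lysed (Hepes pH 7.4, Triton X-100, NaF, vanadate, protease inhibitors). 12 µg protein went on 8% SDS-PAGE/PVDF with 5% BSA block. Blots were probed for pStat3 Y705 by ECL, stripped at 50°C, and reprobed for total Stat3.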

Ser473 of Akt [6] = test: Akt Ser473 phosphorylation in HCC-827 NSCLC cells; format: cell-based
p38 MAPK = p38 MAPK phosphorylation in HCC-827 NSCLC cells; format: cell-based
Tyr694 of Stat5 = test: Stat5 Tyr694 phosphorylation in MDA-MB-468 cells; format: cell-based
Stat3 [7] = molecular target: T1, Stat3; test: EGF-stimulated Stat3 phosphorylation in MDA-MB-468 cells; format: cell-based; conditions: MDA-MB-468, 5 µM, 1.5 h then EGF 30 min
Stat3 [8] = molecular target: T1, Stat3; test: IL-6-stimulated Stat3 phosphorylation in MeWo melanoma cells; format: cell-based; conditions: 1.5 hour exposure then IL-6
How it was run: (§1)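 Hey, MeWo and A375 cells were seeded at 3 × 10^5 cells/well in RPMI1640 and cultured overnight, with a media change. Cells then received increasing test compound concentrations for 2 h. IL-6 at 10 ng/mL was present for the last 30 min. Lysates were blotted for pStat3 Y705 and total Stat3 as in the constitutive assay.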

Stat3 [9] = molecular target: T1, Stat3; test: IL-6-stimulated Stat3 phosphorylation in A375 melanoma cells; format: cell-based; conditions: A375, 1.5 hour exposure then IL-6
How it was run: as §1

survivin [10] = test: Expression of survivin in MDA-MB-468 cells; format: cell-based; conditions: MDA-MB-468 breast line, data not shown
Stat3 [11] = molecular target: T1, Stat3; test: Stat3 phosphorylation in HCC-827 non-small-cell lung cancer cells; format: cell-based; conditions: HCC-827, 5 µM
survivin [12] = test: Expression of survivin in HCC-827 cells; format: cell-based; conditions: HCC-827 lung line, 5 µM
Stat3 [13] = molecular target: T1, Stat3; test: IL-6-stimulated Stat3 phosphorylation in HEY ovarian cancer cells; format: cell-based; conditions: 1.5 hour exposure then IL-6
How it was run: as §1

pTyr705 Stat3 = pTyr705 Stat3 (Homo sapiens, UniProt P40763); format: cell-based; conditions: MDA-MB-468, 5 µM, 2 h
How it was run: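 MDA-MB-468 cells on slides were given DMSO or 5 µM test compound for 2 h. Cells were fixed in 4% paraformaldehyde, permeabilized with 0.5% Triton X-100 and blocked with 3% BSA. Staining used anti-pTyr705 Stat3 and an Alexa Fluor 594 secondary. Confocal imaging used identical microscope settings throughout.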

cyclin D1 [14] = test: Expression of cyclin D1 in HCC-827 cells; format: cell-based; conditions: HCC-827, 5 µM
Tyr705 of Stat3 [15] = molecular target: T3, Tyr705 of Stat3; conditions: MDA-MB-468; cited from earlier work
[16] = MDA-MB-468, 5 µM, 1.5 h then EGF 30 min
[17] = MDA-MB-468, 25 µM, two hour treatment
[18] = MDA-MB-468, 2 h treatment, western blot
[19] = MDA-MB-468, single dose of 5 µM

T3 sequence (P40763 whole entry): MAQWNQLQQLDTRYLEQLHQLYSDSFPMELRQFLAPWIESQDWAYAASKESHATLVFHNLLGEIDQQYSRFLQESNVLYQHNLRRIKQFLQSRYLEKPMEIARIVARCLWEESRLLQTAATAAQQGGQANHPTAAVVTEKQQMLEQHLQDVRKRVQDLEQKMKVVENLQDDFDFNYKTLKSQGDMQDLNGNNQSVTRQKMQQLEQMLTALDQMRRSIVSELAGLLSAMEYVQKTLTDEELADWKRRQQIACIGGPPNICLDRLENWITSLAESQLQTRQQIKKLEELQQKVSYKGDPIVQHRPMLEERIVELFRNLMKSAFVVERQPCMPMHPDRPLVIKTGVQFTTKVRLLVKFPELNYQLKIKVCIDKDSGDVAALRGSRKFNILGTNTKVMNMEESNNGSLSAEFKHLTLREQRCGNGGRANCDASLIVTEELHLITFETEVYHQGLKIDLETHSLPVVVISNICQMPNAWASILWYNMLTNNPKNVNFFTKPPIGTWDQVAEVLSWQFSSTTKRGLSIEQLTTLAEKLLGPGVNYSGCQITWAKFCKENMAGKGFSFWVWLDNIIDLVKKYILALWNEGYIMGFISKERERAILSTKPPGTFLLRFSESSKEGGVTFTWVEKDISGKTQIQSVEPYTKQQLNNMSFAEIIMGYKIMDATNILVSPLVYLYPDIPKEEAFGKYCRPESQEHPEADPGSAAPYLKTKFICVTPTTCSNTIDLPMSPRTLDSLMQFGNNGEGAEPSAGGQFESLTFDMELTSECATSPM
T1 sequence (P40763 whole entry): as above
Sequence of pTyr705 Stat3 (P40763 whole entry): as above

Q: Which results are given for `C/C(=C\C(=O)N[C@H]1CCc2cccc3c2N(C1=O)[C@H](C(=O)N[C@H](C)CCC(N)=O)C3)c1ccc(C(F)(F)P(=O)(OCOC(=O)C(C)(C)C)OCOC(=O)C(C)(C)C)cc1` [compound 34, βMF2Pm(POM2)Cinn-Haic-Apa]?
A: survival curves with daily dosing compared with single dose (MDA-MB-468 cells): little change in the survival curves; expression of Bcl-xL (Bcl-xL): No inhibition; concentration at which constitutively activated Stat3 was completely inhibited (Stat3 [1]): 1 µM; Akt Ser473 phosphorylation (Ser473 of Akt [2]; [16]): do not inhibit Akt phosphorylation; Akt phosphorylation at high concentration (Ser473 of Akt [2]; [17]): inhibited phosphorylation; inhibition (H528): < 20%; expression of cyclin D1 (cyclin D1 [3]): No inhibition; concentration of complete inhibition of Stat1 phosphorylation (Tyr701 of Stat1): 5 µM; FAK phosphorylation at high concentration [4, 17]: inhibited phosphorylation; FAK Tyr861 phosphorylation ([4]; MDA-MB-468, 2 h treatment): no reduction of Tyr861 phosphorylation; concentration at which pStat3 was completely inhibited (Tyr705 of Stat3 [5]; [18]): 0.5 µM; concentration with noticeable inhibition of pStat3 (Tyr705 of Stat3 [5]; [18]): 0.1 µM; time at which pStat3 formation was completely inhibited (Tyr705 of Stat3 [5]; [19]): 30 min; time for which complete inhibition of pStat3 was sustained (Tyr705 of Stat3 [5]; [19]): 4 h; phosphorylation of Ser473 of Akt (Ser473 of Akt [6]): no effect; phosphorylation of p38 MAPK (p38 MAPK): no effect; Stat5 phosphorylation (Tyr694 of Stat5; [16]): not inhibited; Stat5 phosphorylation at high concentration (Tyr694 of Stat5; [17]): inhibited phosphorylation; increase in Stat3 phosphorylation induced by EGF (Stat3 [7]): completely inhibited; IL-6-induced pStat3 formation (Stat3 [8]): inhibited pStat3 formation; IL-6-induced pStat3 formation (Stat3 [9]): inhibited pStat3 formation; expression of survivin (survivin [10]): reduced; duration of pStat3 inhibition (Stat3 [11]): at least 4 h; pStat3 level at 24 h (Stat3 [11]; 24 h): had not returned to pretreatment levels; expression of survivin (survivin [12]): reduced; IL-6-induced pStat3 formation (Stat3 [13]): inhibited pStat3 formation; pStat3 nuclear localization (pTyr705 Stat3): abrogated nuclear localization; expression of cyclin D1 (cyclin D1 [14]): not inhibited

Q: Which “effect on level of pStat3” value (Tyr705 of Stat3 [5]; MDA-MB-468, 2 h, increasing concentrations) does the source give for `CC(C)(C)C(=O)OCOP(=O)(OCOC(=O)C(C)(C)C)C(F)(F)c1ccc(/C=C/C(=O)N[C@H]2CCc3cccc4c3N(C2=O)[C@H](C(=O)N[C@@H](CCC(N)=O)C(=O)NCc2ccccc2)C4)cc1` [compound 3] here?
A: reduced the level of pStat3 in a dose-dependent manner

Q: What about the “concentration that completely inhibited constitutive phosphorylation of Stat3 Tyr705” value (Tyr705 of Stat3 [15]) of the same compound?
A: 10 µM
